The target in test [1] is Dual specificity protein phosphatase 3 (Homo sapiens, UniProt P51452). Kind of test: Inhibitory activity against vaccinia VH1-related phosphatase (VHR). Summed up:
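Recombinant VHR expressed in E. coli and purified, used at 0.6 μM with 10 mM pNPP substrate in 50 mM succinate, 1 mM EDTA, 150 mM NaCl, pH 6.0, ± compound. Incubated 3 min at 37 °C, stopped with 1 N NaOH, and activity read as absorbance change at 405 nm.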

Test [2] addresses T1, M-phase inducer phosphatase 2 (Mus musculus, UniProt P30306).
T1 sequence (P30306 whole entry): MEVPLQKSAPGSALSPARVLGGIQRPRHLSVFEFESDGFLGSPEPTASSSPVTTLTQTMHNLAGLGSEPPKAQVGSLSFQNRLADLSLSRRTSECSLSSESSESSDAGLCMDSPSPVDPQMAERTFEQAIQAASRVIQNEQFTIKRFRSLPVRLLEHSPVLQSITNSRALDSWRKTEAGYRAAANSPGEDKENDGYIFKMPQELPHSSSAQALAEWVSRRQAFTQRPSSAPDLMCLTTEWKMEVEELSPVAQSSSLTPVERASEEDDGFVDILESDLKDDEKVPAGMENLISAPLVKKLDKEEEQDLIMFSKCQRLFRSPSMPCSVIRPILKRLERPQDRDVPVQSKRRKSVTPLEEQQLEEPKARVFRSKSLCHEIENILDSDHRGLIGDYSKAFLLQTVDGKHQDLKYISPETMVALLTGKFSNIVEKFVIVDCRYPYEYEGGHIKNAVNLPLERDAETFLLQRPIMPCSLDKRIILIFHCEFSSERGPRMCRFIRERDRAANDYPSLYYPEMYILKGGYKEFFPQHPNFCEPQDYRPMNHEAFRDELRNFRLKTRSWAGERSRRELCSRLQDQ
Kind of test: Inhibitory activity against cell division cycle 25B.

The structures appear in SMILES notation. pIC50: −log10 of the molar value.

IC50 data for 3 compounds are collected here from BindingDB's records for doi:10.1021/jm0100741 (Tohoku University, 2001).

Sequence of Dual specificity protein phosphatase 3 (P51452 whole entry): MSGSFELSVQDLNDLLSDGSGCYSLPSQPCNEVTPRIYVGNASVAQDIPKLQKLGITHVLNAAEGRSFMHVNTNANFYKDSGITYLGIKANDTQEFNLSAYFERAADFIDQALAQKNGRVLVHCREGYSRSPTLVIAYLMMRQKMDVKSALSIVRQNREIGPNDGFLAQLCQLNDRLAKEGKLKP

For orientation: pIC50 means the negative decadic logarithm of the IC50, by convention in mol/L. Low values mean a large IC50, high ones a small IC50. Consider `CC(C)=CCCC(C)CCOC(=O)c1c(O)oc(CO)c1O` (stereo unspecified) [4-Hydroxy-5-hydroxymethyl-2-oxo-2,5-dihydro-furan-3-carboxylic acid 3,7-dimethyl-oct-6-enyl ester], for which the pIC50 in test [1] was below 3.60; in test [2] it was below 3.90.
In the case of `O=C(OCc1ccccc1)c1c(O)oc(CO)c1O` [4-Hydroxy-5-hydroxymethyl-2-oxo-2,5-dihydro-furan-3-carboxylic acid benzyl ester], the values for the pIC50 in test [1] and in test [2] were below 3.60 and below 3.90, respectively.
On to `O=C(OC1CCCCC1)c1c(O)oc(CO)c1O` [4-Hydroxy-5-hydroxymethyl-2-oxo-2,5-dihydro-furan-3-carboxylic acid cyclohexyl ester], for which the pIC50 is below 3.60 in test [1] and below 3.90 in test [2].
